Consider 25 compounds from ChEMBL document CHEMBL1135914, “Bioactive pseudopeptidic analogues and cyclostereoisomers of osteogenic growth peptide C-terminal pentapeptide, OGP(10-14)” (2002).

Non-standard residues stand in square brackets, D forms with d. Residues, ends and D or L forms follow the SMILES beside them. *: point of attachment. Desaminotyrosyl = O=C(CCc1ccc(O)cc1)*; NMeF = CN[C@@H](Cc1ccccc1)C(=O)O; Aib = CC(C)(N)C(=O)O; Ava = NCCCCC(=O)O; GABA = NCCCC(=O)O; βAla = NCCC(=O)O; Sar = CNCC(=O)O

System in the first experiment: not listed separately
Nature of the experiment: Proliferative activity in osteoblastic MC3T3 E1 cell culture relative to OGP(10-14). It counts as functional, Mus musculus. The method in brief:
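MC3T3 E1 osteoblastic cells were seeded at 2 × 10⁴ cells/well in RMEM with 10% FCS at 37 °C in CO₂/air. After 46 h in serum, they were washed, kept serum-free for 2 h, then switched to RMEM with 4% fatty-acid-free BSA, with or without peptide. The peptide was freshly dissolved at 10^-6 M, diluted, and preincubated for 30 min at 37 °C. The final concentration was 10^-13 M unless otherwise specified, with some dose-response runs.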
`O=C1CNC(=O)[C@H](Cc2ccc(O)cc2)NC(=O)CNC(=O)[C@H](Cc2ccccc2)NC(=O)CN1` had a Relative potency of 0.95.

The compound `O=C1CNC(=O)[C@@H](Cc2ccc(O)cc2)NC(=O)CNC(=O)[C@@H](Cc2ccccc2)NC(=O)CN1` yielded a Relative potency of 1.03.

For `O=C1CNC(=O)[C@@H](Cc2ccccc2)NC(=O)CNC(=O)[C@@H](Cc2ccc(O)cc2)NC(=O)CN1`, the Relative potency was 0.69.

As for `O=C1CNC(=O)[C@H](Cc2ccccc2)NC(=O)CNC(=O)[C@H](Cc2ccc(O)cc2)NC(=O)CN1`, the Relative potency is 0.79.

On to `O=C(O)CNC(=O)CNC(=O)[C@H](Cc1ccccc1)NCCNC(=O)CCc1ccc(O)cc1`, for which the Relative potency is reported as 0.61.

The compound `O=C(O)CNCCNC(=O)[C@H](Cc1ccccc1)NC(=O)CNC(=O)CCc1ccc(O)cc1` yielded a Relative potency of 0.78.

In turn, `O=C(O)CNC(=O)CNC[C@H](Cc1ccccc1)NC(=O)CNC(=O)CCc1ccc(O)cc1` showed a Relative potency of 0.7.

The compound `O=C(O)CCCCNC(=O)[C@H](Cc1ccccc1)NC(=O)CNC(=O)CCc1ccc(O)cc1` yielded a Relative potency of 0.78.

With `O=C(O)CNC(=O)CNC(=O)[C@H](Cc1ccccc1)NC(=O)CNCCCc1ccc(O)cc1`, the Relative potency was 0.81.

`N[C@H](CNCC(=O)N[C@@H](Cc1ccccc1)C(=O)NCC(=O)NCC(=O)O)Cc1ccc(O)cc1` yielded a Relative potency of 0.92.

The compound `CN(CC(=O)O)C(=O)CNC(=O)[C@H](Cc1ccccc1)NC(=O)CNC(=O)CCc1ccc(O)cc1` (Desaminotyrosyl-GFG[Sar]-OH) displayed a Relative potency of 0.16.

Turning to `CN(CC(=O)NCC(=O)O)C(=O)[C@H](Cc1ccccc1)NC(=O)CNC(=O)CCc1ccc(O)cc1` (Desaminotyrosyl-GF[Sar]G-OH), the Relative potency was found to be 0.15.

Regarding `CN(C(=O)CNC(=O)CCc1ccc(O)cc1)[C@@H](Cc1ccccc1)C(=O)NCC(=O)NCC(=O)O` (Desaminotyrosyl-G[NMeF]GG-OH), the Relative potency is 0.52.

Take `CN(CC(=O)N[C@@H](Cc1ccccc1)C(=O)NCC(=O)NCC(=O)O)C(=O)CCc1ccc(O)cc1` (Desaminotyrosyl-[Sar]FGG-OH): the Relative potency is 0.31.

In turn, `O=C(O)C[C@@H]1NC(=O)CNC(=O)[C@H](Cc2ccccc2)NC(=O)CNC(=O)[C@H](Cc2ccc(O)cc2)NC1=O` (cyclo(DYGFG)) came in with a Relative potency of 0.14.

For the compound `O=C1CNC(=O)CNC(=O)[C@H](Cc2ccccc2)NC(=O)CNC(=O)[C@H](Cc2ccc(O)cc2)NC(=O)CN1` (cyclo(FGGGYG)), the Relative potency stood at 0.26.

The compound `O=C1CNC(=O)[C@H](Cc2ccccc2)NC(=O)[C@@H]2CCCN2C(=O)[C@H](Cc2ccc(O)cc2)NC(=O)CN1` (cyclo(FGGYP)) registered a Relative potency of 0.99.

For the compound `O=C1CNC(=O)CNC(=O)[C@H](Cc2ccccc2)NC(=O)CNC(=O)[C@H](Cc2ccc(O)cc2)NC(=O)CCCN1` (cyclo(FGG[GABA]YG)), the Relative potency was 0.2.

Consider `O=C1CNC(=O)CNC(=O)[C@H](Cc2ccccc2)NC(=O)CNC(=O)[C@H](Cc2ccc(O)cc2)NC(=O)CCN1` (cyclo(FGG[βAla]YG)), for which the Relative potency is listed as 0.36.

As for `O=C1CNC(=O)[C@H](Cc2ccccc2)NC(=O)CNC(=O)[C@H](Cc2ccc(O)cc2)N1` (cyclo(FGYG)), the Relative potency amounted to 0.35.

As to `CC1(C)NC(=O)[C@H](Cc2ccc(O)cc2)NC(=O)CNC(=O)CNC(=O)[C@H](Cc2ccccc2)NC1=O` (cyclo([Aib]FGGY)), the Relative potency is 0.19.

Compound `O=C1CNC(=O)CNC(=O)[C@H](Cc2ccccc2)NC(=O)CNC(=O)[C@H](Cc2ccc(O)cc2)NC(=O)CCCCN1` (cyclo([Ava]YGFGG)) yielded a Relative potency of 0.14.

Regarding H-GGFGY-OH, the Relative potency was 0.71.

For H-YGFGG-OH, the Relative potency stood at 1.

H-YPFGG-OH gave a Relative potency of 0.89.

System in a further experiment: not listed separately
Nature of the experiment: (§1) Proliferative activity in fibroblastic […] cell culture relative to OGP(10-14). It counts as functional, Mus musculus. The method in brief: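 Mouse NIH 3T3 fibroblasts from confluent cultures were seeded at 2 × 10⁴ cells/well in RMEM with 10% FCS at 37 °C in CO₂/air for 46 h, then washed and held serum-free for 2 h. Medium was then replaced with RMEM containing 4% fatty-acid-free BSA, with or without peptide. The peptide was dissolved at 10^-6 M, diluted, and pre-warmed for 30 min at 37 °C. The final concentration was 10^-11 M unless otherwise stated.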
Regarding `O=C1CNC(=O)[C@H](Cc2ccc(O)cc2)NC(=O)CNC(=O)[C@H](Cc2ccccc2)NC(=O)CN1`, the Relative potency worked out at 1.02.

Regarding `O=C1CNC(=O)[C@@H](Cc2ccc(O)cc2)NC(=O)CNC(=O)[C@@H](Cc2ccccc2)NC(=O)CN1`, the Relative potency turned out to be 1.16.

In the case of `O=C1CNC(=O)[C@@H](Cc2ccccc2)NC(=O)CNC(=O)[C@@H](Cc2ccc(O)cc2)NC(=O)CN1`, the Relative potency amounted to 0.84.

`O=C1CNC(=O)[C@H](Cc2ccccc2)NC(=O)CNC(=O)[C@H](Cc2ccc(O)cc2)NC(=O)CN1` gave a Relative potency of 1.12.

`O=C(O)CNC(=O)CNC(=O)[C@H](Cc1ccccc1)NCCNC(=O)CCc1ccc(O)cc1` yielded a Relative potency of 0.67.

With `O=C(O)CNCCNC(=O)[C@H](Cc1ccccc1)NC(=O)CNC(=O)CCc1ccc(O)cc1`, the Relative potency is listed as 0.8.

Take `O=C(O)CNC(=O)CNC[C@H](Cc1ccccc1)NC(=O)CNC(=O)CCc1ccc(O)cc1`: the Relative potency is recorded as 0.88.

For the compound `O=C(O)CCCCNC(=O)[C@H](Cc1ccccc1)NC(=O)CNC(=O)CCc1ccc(O)cc1`, the Relative potency is on record as 0.88.

As for `O=C(O)CNC(=O)CNC(=O)[C@H](Cc1ccccc1)NC(=O)CNCCCc1ccc(O)cc1`, the Relative potency is 0.79.

`N[C@H](CNCC(=O)N[C@@H](Cc1ccccc1)C(=O)NCC(=O)NCC(=O)O)Cc1ccc(O)cc1` gave a Relative potency of 0.87.

In turn, `CN(CC(=O)O)C(=O)CNC(=O)[C@H](Cc1ccccc1)NC(=O)CNC(=O)CCc1ccc(O)cc1` (Desaminotyrosyl-GFG[Sar]-OH) gave a Relative potency of 0.14.

With `CN(CC(=O)NCC(=O)O)C(=O)[C@H](Cc1ccccc1)NC(=O)CNC(=O)CCc1ccc(O)cc1` (Desaminotyrosyl-GF[Sar]G-OH), the Relative potency turned out to be 0.11.

The compound `CN(C(=O)CNC(=O)CCc1ccc(O)cc1)[C@@H](Cc1ccccc1)C(=O)NCC(=O)NCC(=O)O` (Desaminotyrosyl-G[NMeF]GG-OH) returned a Relative potency of 0.67.

In turn, `CN(CC(=O)N[C@@H](Cc1ccccc1)C(=O)NCC(=O)NCC(=O)O)C(=O)CCc1ccc(O)cc1` (Desaminotyrosyl-[Sar]FGG-OH) showed a Relative potency of 0.39.

On to `O=C(O)C[C@@H]1NC(=O)CNC(=O)[C@H](Cc2ccccc2)NC(=O)CNC(=O)[C@H](Cc2ccc(O)cc2)NC1=O` (cyclo(DYGFG)), for which the Relative potency is 0.11.

Consider `O=C1CNC(=O)CNC(=O)[C@H](Cc2ccccc2)NC(=O)CNC(=O)[C@H](Cc2ccc(O)cc2)NC(=O)CN1` (cyclo(FGGGYG)), for which the Relative potency came to 0.2.

With `O=C1CNC(=O)[C@H](Cc2ccccc2)NC(=O)[C@@H]2CCCN2C(=O)[C@H](Cc2ccc(O)cc2)NC(=O)CN1` (cyclo(FGGYP)), the Relative potency was 0.9.

For the compound `O=C1CNC(=O)CNC(=O)[C@H](Cc2ccccc2)NC(=O)CNC(=O)[C@H](Cc2ccc(O)cc2)NC(=O)CCCN1` (cyclo(FGG[GABA]YG)), the Relative potency was determined as 0.22.

In turn, `O=C1CNC(=O)CNC(=O)[C@H](Cc2ccccc2)NC(=O)CNC(=O)[C@H](Cc2ccc(O)cc2)NC(=O)CCN1` (cyclo(FGG[βAla]YG)) had a Relative potency of 0.37.

`O=C1CNC(=O)[C@H](Cc2ccccc2)NC(=O)CNC(=O)[C@H](Cc2ccc(O)cc2)N1` (cyclo(FGYG)): the Relative potency amounted to 0.43.

With `CC1(C)NC(=O)[C@H](Cc2ccc(O)cc2)NC(=O)CNC(=O)CNC(=O)[C@H](Cc2ccccc2)NC1=O` (cyclo([Aib]FGGY)), the Relative potency was 0.31.

For the compound `O=C1CNC(=O)CNC(=O)[C@H](Cc2ccccc2)NC(=O)CNC(=O)[C@H](Cc2ccc(O)cc2)NC(=O)CCCCN1` (cyclo([Ava]YGFGG)), the Relative potency turned out to be 0.18.

Consider H-GGFGY-OH, for which the Relative potency stood at 0.82.

Compound H-YPFGG-OH displayed a Relative potency of 0.96.

A further experiment has as its system NIH3T3. Described as §1. It counts as functional, Mus musculus. In outline: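 NIH 3T3 fibroblasts from confluent cultures in RMEM with 10% FCS, seeded at 2 × 10⁴ cells/well, 37 °C in CO₂/air. They were kept 46 h in FCS medium, then 2 h serum-free. Medium was switched to 4% fatty-acid-free BSA RMEM ± peptide, 10^-11 M final, preincubated 30 min at 37 °C. Read-out was cell number in triplicate wells, converted to treated/control ratio against OGP(10-14) reference.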
Take H-YGFGG-OH: the Relative potency was 1.
